STAT1 blocker – reduces IFN-gamma driven STAT1 reporter signal; AID 920; hit rate 0.35% among 200,000; NIH 3T3 STAT1-luciferase reporter, luminescence; inhibition, % at 5.5 µM;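 active means inhibition above a set limit, the mean inhibition across all tested compounds plus 3 SD, cut at about 34% in these data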;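 further: 0% = IFN-gamma with DMSO and 100% = IFN-gamma with 300 µM nifuroxazide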
STAT1 activator – activators of IFN-gamma induced STAT1 signaling | activation (% of control), % at 5.5 µM | AID 932 | hit rate 2.6% among 200,000 | NIH 3T3 STAT1-luciferase reporter, luminescence; 100% = IFN-gamma alone, no compound;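 active means activation above the screen-wide mean activation plus 3 SD, cut at about 130% in these data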;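 further: raw ratio to IFN-gamma control signal so 100% means no change and 0% no light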
NF-kB neuron act – compounds increasing NF-kB expression in human neuronal cells. NF-kB reporter expression; stronger effect = higher value. fold change at 12.5 µM. hit rate 1.6% among 190,000; in the data active means fold change above about 3.3
STAT3 blocker – STAT3 signaling inhibition. U3A cells, IL-6 STAT3-luciferase reporter, luminescence; host cell line lacks STAT1. inhibition, % at 5.5 µM. hit rate 0.89% among 190,000;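 active means inhibition above the mean inhibition across all screened compounds plus 3 SD, cut at about 44% in these data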;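 further: 0% = DMSO only wells and 100% = 100 µM nifuroxazide control wells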
STAT3 act – increases IL-6 driven STAT3 reporter signal; U3A cells, IL-6 STAT3-luciferase reporter, luminescence; 100% = signal with IL-6 EC80 alone; activation (% of control), % at 5.6 µM; hit rate 0.91% among 190,000;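 active means activation above the screen-wide mean of compound activation plus 3 SD, cut at about 130% in these data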;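 further: 0% = background luminescence of wells with medium and substrate only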
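Material: STAT3-luciferase reporter U3A cells; Probe or stimulus: IL-6 (33 ng/mL); Incubation: compound pre-incubation 1 h before IL-6, then 6 h stimulation at 37 °C; Technique: luminescence from STAT3-driven luciferase reporter; Evaluation: % activation versus median of IL-6-stimulated wells; Controls: IL-6-only high control.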
APP 5'UTR act – activates APP 5'UTR luciferase reporter | SH-SY5Y APP 5'UTR luciferase reporter, luminescence; zero percent = DMSO vehicle wells | activation, % at 2 µM | hit rate 1% among 190,000;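 active means activation above a set limit, based on mean plus 3 SD of controls, cut at about 140% in these data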
Active calls of the source: *; · = no result given. Sampled rows, rich in hits. Any-hit rate of the full collection: about 4.9%.

SMILES | STAT1 blocker | STAT1 activator | NF-kB neuron act | STAT3 blocker | STAT3 act | APP 5'UTR act
O=S(=O)(N/N=C/c1ccc(N2CCOCC2)cc1)c1ccc(Br)cc1 | 4 | 95 | 1.4 | 9 | 102 | 1
CC(=O)Nc1cccc(-c2nc3ccc(NC(C)=O)cc3s2)c1 | -42 | 140* | 1.8 | 12 | 91 | 71
Clc1ccc(Nc2nc3cccnc3s2)cc1 | -55 | 148* | 2.8 | 1 | 102 | 152*
Nc1nc(CSc2n[nH]c(-c3ccccc3)n2)nc(Nc2ccccc2)n1 | 5 | 96 | 0.62 | 32 | 78 | 6
COc1ccc(-c2csc(NC(=O)c3ccoc3C)n2)cc1 | -39 | 133* | 1.8 | 7 | 98 | 47
Cc1cc(Br)cn2ccnc12 | -3 | 102 | 1.3 | 3 | 102 | 11
Cc1cc(C(=O)CSc2nnnn2-c2ccccc2)c(C)n1CC1CCCO1 (configuration not stated) | -43 | 139* | 0.94 | 0 | 105 | 8
O=C(Cc1ccc(F)cc1)Nc1c2c(nn1-c1cccc(Cl)c1)CS(=O)C2 (configuration not stated) | -2 | 102 | 1.1 | -7 | 108 | -30
O=C(COc1cc(F)ccc1[N+](=O)[O-])Nc1cccc(Br)c1 | -33 | 129* | 1.3 | 17 | 90 | 40
Cn1c(CS/C(N)=N/N=C/c2ccccc2)c(Br)c(=O)n1-c1ccccc1 | 7 | 94 | 1 | 4 | 99 | 24
Cc1nn(-c2ccccc2)c(C)c1/C=C/C(=O)OCC(=O)NC1CCS(=O)(=O)C1 (configuration not stated) | -17 | 114 | · | 4 | 101 | -5
N#C/C(=C(/O)COC(=O)c1ccc(Cl)c(S(=O)(=O)N2CCOCC2)c1)c1nc2ccccc2[nH]1 | 5 | 95 | 0.8 | 4 | 98 | 11
Cc1cccc(C(=O)NC(CC(=O)O)c2ccc(OC3CCCC3)cc2)c1[N+](=O)[O-] (configuration not stated) | -10 | 108 | 0.96 | 8 | 103 | 12
CN1CCN(CC(=O)Nc2nc(-c3ccccc3)cs2)CC1 | 4 | 96 | 0.95 | 8 | 100 | 12
CC(/C=N/NC(=O)CSc1nc(C)cc(C)n1)=C\c1ccccc1 | -3 | 103 | 0.98 | -8 | 110 | 14
Nc1ccc(-c2nc3ccc(-c4nc5ccccc5o4)cc3[nH]2)cc1 | -23 | 121 | 1.3 | 21 | 85 | 41
O=C(CCS(=O)(=O)c1ccc(Br)cc1)Nc1ccc(Br)cc1F | -6 | 106 | 1.2 | -1 | 105 | -6
COC(=O)c1ccc(OCCCCN2CC(C)OC(C)C2)cc1 (configuration not stated) | 4 | 95 | 1.2 | 10 | 98 | -3
Cc1nnc(C)n1/N=C/c1ccccc1 | 8 | 92 | 1.3 | -2 | 106 | -17
N/C(=N\OC(=O)c1cccc(Cl)c1)c1cccnc1 | -16 | 115 | 2.6 | 4 | 101 | 75
N#CC1=C(Nc2ccc(Br)cc2)CCC1 | 8 | 93 | 1.1 | 13 | 93 | 11
O=C(NCc1cccnc1)c1cc(Sc2ccc(F)cc2F)nc2ccccc12 | 7 | 93 | 0.52 | -4 | 104 | 19
Cc1cccc(OCc2nc(-c3nonc3N)no2)c1C | -40 | 139* | 2.3 | 3 | 103 | 69
COc1ccc(-n2c(=O)/c(=C\c3cccs3)s/c2=C(/C#N)C(=O)N2CCN(C)CC2)cc1 | 3 | 96 | 1.4 | -4 | 107 | 18
c1ccc(-c2ccc(-c3csnn3)cc2)cc1 | -36 | 132* | 2.1 | -4 | 112 | 8
SMILES | STAT1 blocker | STAT1 activator | NF-kB neuron act | STAT3 blocker | STAT3 act | APP 5'UTR act
Clc1ccc(/C=N/c2c(-c3ccc(Cl)cc3)nc3n2CCS3)cc1 | -8 | 107 | 1.8 | 13 | 92 | 17
O=C(c1ccccc1Br)N1CCn2c1nc1ccccc12 | 1 | 98 | 1.2 | 14 | 91 | 12
CCc1ccc2oc(-c3cc(N)ccc3O)nc2c1 | 23 | 80 | 4* | 24 | 88 | 187*
Cc1nn2c3ccccc3nc2c2ccccc12 | -21 | 115 | 1.1 | -41 | 134* | -6
CCOC(=O)c1sc2nc3n(c(=O)c2c1C)CCCCC3 | -36 | 133* | 2.5 | 18 | 91 | -2
CC(C)(C)C(=O)Nc1cc2nn(-c3ccccc3)nc2cc1Cl | 83* | 24 | 0.17 | 104* | 15 | 9
O=C(Nc1ccc2c(c1)ncn2-c1ccccc1)c1ccco1 | -55 | 140* | 1.2 | 9 | 95 | 70
CC1CC(C)CN(CC(C)(C)NS(=O)(=O)c2ccc(Cl)cc2)C1 (configuration not stated) | 1 | 99 | 0.78 | 7 | 101 | 6
COC(=O)c1c(N(S(C)(=O)=O)S(C)(=O)=O)sc2c1CCN(c1ncc(C(F)(F)F)cc1Cl)C2 | 7 | 91 | 3.4* | 13 | 90 | -6
CCN(CC)c1ccc(/C=C2/C(=O)c3ccc(C(=O)O)cc3C2=O)cc1 | -33 | 130* | 2.5 | -10 | 106 | 7
O=[N+]([O-])c1cc2oc3c(c2c(C=NCc2ccncc2)c1O)CCCC3 | 8 | 93 | 1.1 | 4 | 96 | 13
O=C(CSc1nnc(-c2csc3c2CCCC3)o1)Nc1ccccc1 | -42 | 138* | 3.4* | 4 | 104 | 203*
CCOC(=O)c1c(C)c(C(=O)Nc2ccc3c(c2)OCO3)c(C)n1C | -5 | 104 | 1.2 | 3 | 102 | 18
Cc1nonc1OCCNCc1c(C(=O)N2CCCCCCC2)nc2ccc(Cl)cn12 | 1 | 98 | 1.2 | -4 | 108 | 3
Cc1sc(NC(=O)c2cccs2)c(C(N)=O)c1C | -44 | 140* | 2.3 | -15 | 116 | 56
Cc1cnc(C(=O)Nc2nnc(SCc3c(Cl)cccc3Cl)s2)cn1 | 5 | 95 | 0.96 | -6 | 103 | -15
O=S(=O)(c1ccc(NC(=S)NN=C2CCCCC2)cc1)N1CCOCC1 | -1 | 100 | 1 | 2 | 101 | 13
C/C(N)=C(/C#N)C(=O)COC(=O)c1cc(-c2ccc(Br)cc2)nc2ccccc12 | 2 | 98 | 3.6* | 27 | 79 | -7
COc1cc(C2Nc3ccccc3C(=O)N2c2ccc3c(c2)OCCO3)ccc1OCC(C)C (configuration not stated) | -35 | 132* | 1.1 | 5 | 96 | 107
COc1ccc(C(=O)Nc2ccc3nc(C)sc3c2)cc1OC | -20 | 118 | 0.97 | 3 | 99 | 27
O=C1c2ccccc2C(=O)C12OC2c1ccc(Cl)cc1Cl (configuration not stated) | -1 | 100 | 4.1* | 0 | 101 | -25
CCOC(=O)c1cccc(COC(=O)c2cccc(-c3nnc(-c4ccccc4)o3)c2)c1 | -30 | 131* | 2 | -11 | 106 | 66
COc1ccc(C2C(C(=O)/C=C/c3ccco3)=C(O)C(=O)N2CCN2CCOCC2)cc1OC (configuration not stated) | 1 | 97 | 0.97 | 5 | 101 | -1
